According to ChEMBL document CHEMBL4270668, “Design, Synthesis, Molecular Dynamics Simulation, and Functional Evaluation of a Novel Series of 26RFa Peptide Analogues Containing a Mono- or Polyalkyl Guanidino Arginine Derivative” (J Med Chem, 2018):
Starred links: 1 amine or outer side, 2 acyl side, 3 side chain; linkers in the order of their positions; H or OH if unused. Non-standard residues stand in square brackets, D forms with d. Residues, ends and D or L forms follow the SMILES beside them. X25 = C/N=C(/NCCCC[C@H](N[*:1])C(=O)[*:2])N(C)C; X14 = CCN(CC)C(=N)NCCCC[C@H](N[*:1])C(=O)[*:2]; X16 = CC(C)CNC(=N)NCCC[C@H](N[*:1])C(=O)[*:2]; X18 = C/N=C(/NCC[C@H](N[*:1])C(=O)[*:2])N(C)C; X24 = N=C(NCCCC[C@H](N[*:1])C(=O)[*:2])N1CCC1; X17 = CC(C)CNC(=N)NCC[C@H](N[*:1])C(=O)[*:2]; X19 = C/N=C(\NC)NCCCC[C@H](N[*:1])C(=O)[*:2]; X21 = CCN(C)C(=N)NCCC[C@H](N[*:1])C(=O)[*:2]; X13 = C/N=C(\NC)NCC[C@H](N[*:1])C(=O)[*:2]; X20 = CCNC(=N)NCCCC[C@H](N[*:1])C(=O)[*:2]; X23 = CN(C)C(=N)NCC[C@H](N[*:1])C(=O)[*:2]; X22 = CCCNC(=N)NCC[C@H](N[*:1])C(=O)[*:2]; X15 = CCNC(=N)NCC[C@H](N[*:1])C(=O)[*:2]; Arg(Me) = CNC(=N)NCCC[C@H](N)C(=O)O; hArg = N=C(N)NCCCC[C@H](N)C(=O)O

Assays:
[1] = biological target: T1, Pyroglutamylated RF-amide peptide receptor (Homo sapiens, UniProt Q96P65); assay: Agonist activity at human QRFPR expressed in CHO cells co-expressing Galpha16 assessed as increase Ca2+ mobilization after 3 mins by Fluo-4 AM-based scanning fluorometery; assay type: functional, cell-based
T1 sequence (Q96P65 whole entry): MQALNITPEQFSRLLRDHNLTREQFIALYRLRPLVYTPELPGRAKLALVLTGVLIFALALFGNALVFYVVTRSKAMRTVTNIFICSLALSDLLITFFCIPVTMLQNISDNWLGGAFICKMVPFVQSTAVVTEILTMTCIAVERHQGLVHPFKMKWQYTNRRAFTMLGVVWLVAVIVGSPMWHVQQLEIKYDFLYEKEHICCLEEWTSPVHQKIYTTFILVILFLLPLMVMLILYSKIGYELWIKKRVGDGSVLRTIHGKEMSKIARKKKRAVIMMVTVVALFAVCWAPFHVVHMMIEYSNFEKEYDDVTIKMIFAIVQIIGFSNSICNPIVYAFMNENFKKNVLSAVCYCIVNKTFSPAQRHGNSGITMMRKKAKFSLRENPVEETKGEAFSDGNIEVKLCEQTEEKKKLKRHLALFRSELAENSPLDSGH
Outline: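 CHO-Gα16 cells stably expressing human QRFPR, seeded at 40,000 cells/well 24 h ahead. Loaded 1 h with 2 µM Fluo-4 AM plus 0.01% pluronic acid, washed, then 30 min in HBSS with 2.5 mM probenecid and 5 mM HEPES. Compounds added at final 10^-11 to 10^-5 M; fluorescence recorded 3 min on a scanning fluorometer. EC50 from sigmoidal variable-slope fits, ≥3 experiments in triplicate.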

[2] = biological target: T1, Pyroglutamylated RF-amide peptide receptor; assay: Antagonist activity at human QRFPR expressed in CHO cells co-expressing Galpha16 assessed as inhibition of 26RFa-induced Ca2+ mobilization preincubated for 15 mins followed by agonist addition measured after 3 mins by Fluo-4 AM-based scanning fluorometery; assay type: functional, cell-based
Outline: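 CHO-Gα16-hQRFPR cells loaded 1 h with 2 µM Fluo-4 AM, then incubated 15 min with graded compound. A 10^-7 M final 26RFa pulse was given during recording. Background subtracted, baseline normalized to 100%, peak fluorescence taken per concentration. IC50 from sigmoidal variable-slope fits, ≥3 experiments in triplicate. Maximal effect at 10^-4 M expressed as % inhibition of the 26RFa (10^-7 M) response.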

EC50 [1] [µM] | IC50 [2] [µM] | Compound
> 100 | > 100 | C/N=C(\NC)NCC[C@H](NC(=O)[C@H](Cc1ccccc1)NC(=O)[C@H](CO)NC(=O)[C@H](Cc1ccccc1)NC(=O)CNC(=O)CN)C(=O)N[C@@H](Cc1ccccc1)C(N)=O (H-GGFSF[X13]F-NH2)
> 100 | > 100 | CCN(CC)C(=N)NCCCC[C@H](NC(=O)[C@H](Cc1ccccc1)NC(=O)[C@H](CO)NC(=O)[C@H](Cc1ccccc1)NC(=O)CNC(=O)CN)C(=O)N[C@@H](Cc1ccccc1)C(N)=O (H-GGFSF[X14]F-NH2)
> 100 | > 100 | CCNC(=N)NCC[C@H](NC(=O)[C@H](Cc1ccccc1)NC(=O)[C@H](CO)NC(=O)[C@H](Cc1ccccc1)NC(=O)CNC(=O)CN)C(=O)N[C@@H](Cc1ccccc1)C(N)=O (H-GGFSF[X15]F-NH2)
1.5 |  | CC(C)CNC(=N)NCCC[C@H](NC(=O)[C@H](Cc1ccccc1)NC(=O)[C@H](CO)NC(=O)[C@H](Cc1ccccc1)NC(=O)CNC(=O)CN)C(=O)N[C@@H](Cc1ccccc1)C(N)=O (H-GGFSF[X16]F-NH2)
> 100 | > 100 | CC(C)CNC(=N)NCC[C@H](NC(=O)[C@H](Cc1ccccc1)NC(=O)[C@H](CO)NC(=O)[C@H](Cc1ccccc1)NC(=O)CNC(=O)CN)C(=O)N[C@@H](Cc1ccccc1)C(N)=O (H-GGFSF[X17]F-NH2)
> 100 | > 100 | C/N=C(/NCC[C@H](NC(=O)[C@H](Cc1ccccc1)NC(=O)[C@H](CO)NC(=O)[C@H](Cc1ccccc1)NC(=O)CNC(=O)CN)C(=O)N[C@@H](Cc1ccccc1)C(N)=O)N(C)C (H-GGFSF[X18]F-NH2)
> 100 | > 100 | C/N=C(\NC)NCCCC[C@H](NC(=O)[C@H](Cc1ccccc1)NC(=O)[C@H](CO)NC(=O)[C@H](Cc1ccccc1)NC(=O)CNC(=O)CN)C(=O)N[C@@H](Cc1ccccc1)C(N)=O (H-GGFSF[X19]F-NH2)
> 100 | > 100 | CCNC(=N)NCCCC[C@H](NC(=O)[C@H](Cc1ccccc1)NC(=O)[C@H](CO)NC(=O)[C@H](Cc1ccccc1)NC(=O)CNC(=O)CN)C(=O)N[C@@H](Cc1ccccc1)C(N)=O (H-GGFSF[X20]F-NH2)
> 100 | > 100 | CCN(C)C(=N)NCCC[C@H](NC(=O)[C@H](Cc1ccccc1)NC(=O)[C@H](CO)NC(=O)[C@H](Cc1ccccc1)NC(=O)CNC(=O)CN)C(=O)N[C@@H](Cc1ccccc1)C(N)=O (H-GGFSF[X21]F-NH2)
> 100 | > 100 | CCCNC(=N)NCC[C@H](NC(=O)[C@H](Cc1ccccc1)NC(=O)[C@H](CO)NC(=O)[C@H](Cc1ccccc1)NC(=O)CNC(=O)CN)C(=O)N[C@@H](Cc1ccccc1)C(N)=O (H-GGFSF[X22]F-NH2)
> 100 | > 100 | CN(C)C(=N)NCC[C@H](NC(=O)[C@H](Cc1ccccc1)NC(=O)[C@H](CO)NC(=O)[C@H](Cc1ccccc1)NC(=O)CNC(=O)CN)C(=O)N[C@@H](Cc1ccccc1)C(N)=O (H-GGFSF[X23]F-NH2)
> 100 | > 100 | N=C(NCCCC[C@H](NC(=O)[C@H](Cc1ccccc1)NC(=O)[C@H](CO)NC(=O)[C@H](Cc1ccccc1)NC(=O)CNC(=O)CN)C(=O)N[C@@H](Cc1ccccc1)C(N)=O)N1CCC1 (H-GGFSF[X24]F-NH2)
> 100 | > 100 | C/N=C(/NCCCC[C@H](NC(=O)[C@H](Cc1ccccc1)NC(=O)[C@H](CO)NC(=O)[C@H](Cc1ccccc1)NC(=O)CNC(=O)CN)C(=O)N[C@@H](Cc1ccccc1)C(N)=O)N(C)C (H-GGFSF[X25]F-NH2)
1.91 |  | N=C(N)NCCCC[C@H](NC(=O)[C@H](Cc1ccccc1)NC(=O)[C@H](CO)NC(=O)[C@H](Cc1ccccc1)NC(=O)CNC(=O)CN)C(=O)N[C@@H](Cc1ccccc1)C(N)=O (H-GGFSF[hArg]F-NH2)
0.0069 |  | CNC(=N)NCCC[C@H](NC(=O)[C@H](Cc1ccccc1)NC(=O)[C@H](CO)NC(=O)[C@H](Cc1ccccc1)NC(=O)CNC(=O)CNC(=O)[C@H](CCCCN)NC(=O)[C@H](CCCCN)NC(=O)[C@H](CCCNC(=N)N)NC(=O)[C@H](CO)NC(=O)[C@H](Cc1ccc(O)cc1)NC(=O)CNC(=O)[C@H](CC(N)=O)NC(=O)[C@H](CC(C)C)NC(=O)[C@H](CCC(=O)O)NC(=O)[C@H](CCC(=O)O)NC(=O)[C@H](C)NC(=O)[C@H](CC(C)C)NC(=O)[C@H](CC(N)=O)NC(=O)CNC(=O)[C@H](CC(C)C)NC(=O)[C@@H]1CCCN1C(=O)CNC(=O)[C@H](CO)NC(=O)[C@@H](N)[C@@H](C)O)C(=O)N[C@@H](Cc1ccccc1)C(N)=O (H-TSGPLGNLAEELNGYSRKKGGFSF[Arg(Me)]F-NH2)

Compound | EC50 [1] [µM] | IC50 [2] [µM]
H-GGFSFRF-NH2 | 1.64 | 
